Compound activity (PubChem)
KCNK3 block = human KCNK3 channel inhibitors, primary screen, CHO cells, FluxOR thallium flux, B-score. B-score at 10 µM. Potassium channel subfamily K member 3 (Homo sapiens), O14649. hit rate 0.84% among 340,000. AID 602410, 2012. FluxOR fluorescence; active compounds read low;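 active = B-score under library mean minus 4 SD, starting fluorescence ratio at most library mean plus 5 SD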;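 note: more negative B-score means stronger inhibition of thallium flux through KCNK3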
hERG protect = hERG rescue from dofetilide block, primary screen, cell-based, CHO-hERG, FluxOR thallium flux, dofetilide IC70; Voltage-gated inwardly rectifying potassium channel KCNH2 (Homo sapiens), Q12809; dofetilide IC70 present; hit rate 0.51% among 310,000; activation (rescue from dofetilide block), less the hit threshold, % at 10 µM; AID 1511, 2009;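 active = activation above the mean of controls blocked by dofetilide plus 5 SD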;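 note: thallium influx through hERG after potassium depolarization seen as dye fluorescence rise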
KCNQ1 pot = potentiators or activators of KCNQ1 channel, primary screen, cell-based, thallium flux, high-throughput | CHO-K1 KCNQ1, thallium flux FluxOR fluorescence; active compounds read high | B-score at 10 µM | hit rate 0.35% among 310,000 | AID 2648, 2010;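 active = fluorescence ratio B-score, a plate-corrected score, at least three library SD, with initial intensity B-score within 5 SD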
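assay system = CHO-K1 cells stably expressing KCNQ1 | medium = assay buffer, equal DMSO in all wells | timing = 37 °C overnight plating, 90-min dark dye load, 20-min compound pretreatment | measured by = kinetic FluxOR thallium fluorescence, 10-s 1-Hz baseline, 110-s post-stimulus read | measure = fluorescence change relative to baseline, converted to B score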
Cl transport mod = KCC2 cotransporter modulators, thallium flux, primary screen, cell-based, HEK293 KCC2, FluoZin-2 fluorescence, MLSMR | AID 1456, 2008 | hit rate 2.2% among 190,000 | KCC2 cells, thallium flux FluoZin-2 fluorescence | Solute carrier family 12 member 5 (Homo sapiens), Q9H2X9 | B-score of Tl+ flux slope (higher = more flux/activation; lower = inhibition) at 10 µM;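 active = thallium flux slope and its plate-corrected score both differing from the plate sample mean at a set confidence after two filtering rounds, in either direction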;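 note: slope of fluorescence scaled to starting intensity during 10 to 20 s after thallium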
KCNQ1 block = inhibitors of human KCNQ1 channel, primary screen, cell-based, thallium flux, high-throughput; Potassium voltage-gated channel subfamily KQT member 1 (Homo sapiens), P51787; CHO-K1 KCNQ1, FluxOR thallium flux fluorescence; active compounds read high; B-score at 10 µM; hit rate 1.3% among 310,000; AID 2642, 2010;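 active = compounds whose thallium flux B-score, printed positive for inhibition, exceeds three library SD while starting fluorescence stays within three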;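 note: channel opened by potassium depolarization with thallium stimulus after 20 min compound exposure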
KCNK9 block = KCNK9 potassium channel inhibitors, primary screen, HEK293 cells, thallium flux; B-score at 10 µM; hit rate 1.2% among 310,000; Potassium channel subfamily K member 9 (Homo sapiens), Q9NPC2; FluxOR thallium flux fluorescence; active compounds read low; AID 488922, 2010;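 active = ratio B-score over 3 SD below the library mean, with starting fluorescence within 5 SD of its mean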;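 note: negative B-score means less thallium flux so channel inhibition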
A number is an active result; . = inactive; / = no result given. Only some compounds are listed: those with a hit (about 4.1% of all), similar ones and a draw of the others.

SMILES	KCNK3 block	hERG protect	KCNQ1 pot	Cl transport mod	KCNQ1 block	KCNK9 block
C/C(=N/Nc1ccc(F)cc1)c1ccc(Cl)s1	.	.	.	.	.	.
CN(CC(=O)Nc1ccc(Cl)c(C(F)(F)F)c1)C(=O)c1cn2ccccc2n1	.	.	.	/	.	.
CC(C)Cc1ccc(C(C)C(=O)Nc2ccc(O)cc2)cc1 (centres undefined)	.	.	10	.	.	.
Cn1c(/C(C#N)=C(\O)CN2CCN(Cc3ccccc3)CC2)nc2ccccc21	.	.	.	-6.1	.	.
CNC(=O)c1c(NC(=O)c2nc3ccccc3s2)sc2c1CCC2	.	.	.	/	8	-7.8
O=C(CSc1nc2ccccc2c(=O)n1-c1ccc(F)cc1F)Nc1ccc2c(c1)CCC2	.	.	.	.	.	-7.6
CCC(C(=O)O/N=C(\N)c1ccccc1)c1ccccc1 (centres undefined)	.	.	.	.	.	.
CC(=O)OCC1=C(C(=O)O)N2C(=O)C(NC(=O)C(C)Cn3nc(C)c(Cl)c3C)C2SC1 (centres undefined)	.	5.6	.	.	.	.
CCN(Cc1ccccc1)C(=O)c1cccnc1	.	.	.	/	.	.
CCOc1ccccc1NC(=S)NC(=O)c1ccco1	.	.	11	/	.	.
Nc1nc2c(F)cccc2s1	.	.	.	.	.	.
Oc1ccc2ccccc2c1N=Nc1ccccn1	.	.	.	.	.	-7.3
O=[N+]([O-])c1ccc(Nc2ccccc2)c2nonc12	.	.	.	/	.	.
O=C(Nc1ccc(Nc2ccncc2)cc1)c1ccc(Nc2ccnc3ccc([N+](=O)[O-])cc23)cc1[N+](=O)[O-]	.	13	.	.	.	.
CC[C@@H](C)[C@H](NC(=O)OC(C)(C)C)c1nnc(S(=O)(=O)Cc2cc(C)ccc2C)o1	.	.	.	-6.4	.	.
O=C(N/N=C1/C(=O)c2cccc3cccc1c23)c1ccc(Cl)cc1	.	53	41	4.8	.	.
Cn1ncc(N=Cc2c(O)ccc3ccccc23)c1C(=O)Nc1cccc(Cl)c1	.	.	.	.	.	-7.4
Cc1cccnc1NC(=O)c1cccc(S(=O)(=O)N2CCN(c3ccccc3)CC2)c1	.	.	.	/	.	.
CCCn1c(N)c(C(=O)CSc2nc3ccccc3s2)c(=O)[nH]c1=O	.	5.4	.	.	.	.
O=C(CSc1nnc(Cc2ccccc2)o1)c1ccc2c(c1)OCO2	.	.	.	/	.	.
CCn1c(O)c(N=NC(=O)CNc2cccc(C)c2)c2ccccc21	.	.	.	5.6	.	.
CC(=O)Nc1nc(C)c(S(N)(=O)=O)s1	.	.	.	/	.	.
COc1ccccc1NC(=S)N(C(C)C)C(C)c1ccccn1 (centres undefined)	.	.	.	.	.	.
Cn1c(=O)c(=O)n(C)c2cc(S(=O)(=O)N3CCC(Cc4ccccc4)CC3)ccc21	.	.	.	/	.	.
COc1ccc2ccccc2c1C1CC(=O)N2CN(C)CSC2=C1C#N (centres undefined)	.	.	.	.	6	.
COC(=O)c1sc2ccccc2c1NC(=O)c1ccc(S(=O)(=O)N2CC(C)CC(C)C2)cc1 (centres undefined)	.	.	.	.	.	.
CS(=O)(=O)N(CCc1ccccc1)CC(=O)Nc1ccc2c(c1)OCO2	.	.	.	.	.	-7.9
COc1ccc(C2C(C(=O)Nc3cccc(C)n3)c3ccccc3C(=O)N2C)cc1 (centres undefined)	.	.	.	/	.	.
Brc1ccccc1OCCCCn1cnc2ccccc21	.	.	.	.	8	.
